Measured values taken from ChEMBL document CHEMBL1153580, “Synthesis and pharmacological investigation of 3-(substituted 1-phenylethanone)-4-(substituted phenyl)-1, 2, 3, 4-tetrahydropyrimidine-5-carboxylates” (Eur J Med Chem, 2009).

How the values were obtained:
Rattus norvegicus [1] = assay: Antihypertensive activity in Norwegian albino rat assessed as inhibition of DOCA salt-induced diastolic blood pressure at 10 mg/kg, po after 120 mins by invasive carotid artery cannulation method; format: functional; conditions: 2 h
How it was run: (§1)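 Male rats (200–250 g), uninephrectomized and given DOCA s.c. (30–50 mg/kg/week) with 1% NaCl drinking water. Anesthetized with pentobarbital (35 mg/kg i.p.); left carotid artery cannulated and exteriorized. After recovery and a baseline reading, compound given orally by feeding needle. Diastolic pressure recorded via transducer at 15, 30, 60, 120 and 180 min. Mean ± S.E.M.; repeated-measures ANOVA.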

Rattus norvegicus [2] = assay: Antihypertensive activity in Norwegian albino rat assessed as inhibition of DOCA salt-induced diastolic blood pressure at 10 mg/kg, po after 180 mins by invasive carotid artery cannulation method; format: functional; conditions: 3 h; how it was run: as §1
Rattus norvegicus [3] = assay: Antihypertensive activity in Norwegian albino rat assessed as inhibition of DOCA salt-induced diastolic blood pressure at 10 mg/kg, po after 240 mins by invasive carotid artery cannulation method; format: functional; conditions: 4 h
Rattus norvegicus [4] = assay: Antiinflammatory activity in Norwegian albino rat assessed as inhibition of carrageenan-induced paw edema at 100 mg/kg, po after administered 60 mins prior to carrageenan-challenge measured after 1 hr; format: functional
How it was run: (§2)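 Compound given orally as 100 mg/kg suspension in 0.5% CMC. 60 min later, carrageenan injected sub-plantar into the left hind paw. Paw volume measured within 30 s of injection, then at 1–5 h. % inhibition = [1−(Dt/Dc)]×100, where Dt and Dc are mean relative paw-volume changes in test and control. ANOVA.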

Rattus norvegicus [5] = assay: Antiinflammatory activity in Norwegian albino rat assessed as inhibition of carrageenan-induced paw edema at 100 mg/kg, po after administered 60 mins prior to carrageenan-challenge measured after 3 hrs; format: functional; how it was run: as §2
Rattus norvegicus [6] = assay: Antiinflammatory activity in Norwegian albino rat assessed as inhibition of carrageenan-induced paw edema at 100 mg/kg, po after administered 60 mins prior to carrageenan-challenge measured after 5 hrs; format: functional; how it was run: as §2
Mus musculus = assay: Analgesic activity against acetic acid-induced writhing in Swiss albino mouse assessed as protection at 20 mg/kg, po; format: functional
How it was run: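 Swiss albino mice (25–30 g), six per group, habituated 30 min individually in the test cage. Compound in 1% CMC given p.o. at 20 mg/kg. 1 h later, acetic acid injected i.p.; writhes (arching of back, body elongation, hind-limb extension) counted 5–15 min after injection. % inhibition = (n−n′)/n×100, where n and n′ are mean writhes in control and test.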

Rattus norvegicus [7] = assay: Gastrointestinal toxicity in albino rat assessed as ulcerogenic index at 50 mg/kg, po; format: organism-based; parameters: dose 50 mg/kg, route oral; conditions: in vivo
How it was run: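 Albino rats (150–200 g), six per group, food but not water withheld 24 h. Compound given p.o. at 50 mg/kg; controls received 1% methyl cellulose. Rats fed 17 h, then killed; stomach opened along greater curvature and examined under 4× magnifier. Lesions scored as large (>2 mm), small (1–2 mm) or punctiform (<1 mm). Severity index = treated mean score minus control mean score.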

Rattus norvegicus [8] = assay: Antihypertensive activity in Norwegian albino rat assessed as inhibition of DOCA salt-induced systolic blood pressure at 10 mg/kg, po after 420 mins by non-invasive tail-cuff method; format: functional; conditions: Artery, 7 h
How it was run: (§3)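 Male rats (200–250 g), uninephrectomized under pentobarbital (50 mg/kg i.p.); one week later DOCA s.c. 30–50 mg/kg/week, with 1% w/v NaCl in drinking water. Groups of six, trained in restrainer, tail warmed at 33–34 °C. Compound in 0.5% CMC, 10 mg/kg orally. Systolic pressure read by tail-cuff before dosing and from 1 h after; three readings averaged. ANOVA.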

Rattus norvegicus [9] = assay: Antihypertensive activity in Norwegian albino rat assessed as inhibition of DOCA salt-induced systolic blood pressure at 10 mg/kg, po after 15 mins by non-invasive tail-cuff method; format: functional; conditions: Artery, 0.25 h
Rattus norvegicus [10] = assay: Antihypertensive activity in Norwegian albino rat assessed as inhibition of DOCA salt-induced systolic blood pressure at 10 mg/kg, po after 30 mins by non-invasive tail-cuff method; format: functional; conditions: Artery, 0.5 h
Rattus norvegicus [11] = assay: Antihypertensive activity in Norwegian albino rat assessed as inhibition of DOCA salt-induced systolic blood pressure at 10 mg/kg, po after 60 mins by non-invasive tail-cuff method; format: functional; conditions: Artery, 1 h; how it was run: as §3
Rattus norvegicus [12] = assay: Antihypertensive activity in Norwegian albino rat assessed as inhibition of DOCA salt-induced systolic blood pressure at 10 mg/kg, po after 120 mins by non-invasive tail-cuff method; format: functional; conditions: Artery, 2 h; how it was run: as §3
Rattus norvegicus [13] = assay: Antihypertensive activity in Norwegian albino rat assessed as inhibition of DOCA salt-induced systolic blood pressure at 10 mg/kg, po after 180 mins by non-invasive tail-cuff method; format: functional; conditions: Artery, 3 h; how it was run: as §3
Rattus norvegicus [14] = assay: Antihypertensive activity in Norwegian albino rat assessed as inhibition of DOCA salt-induced systolic blood pressure at 10 mg/kg, po after 240 mins by non-invasive tail-cuff method; format: functional; conditions: Artery, 4 h; how it was run: as §3
Rattus norvegicus [15] = assay: Antihypertensive activity in Norwegian albino rat assessed as inhibition of DOCA salt-induced systolic blood pressure at 10 mg/kg, po after 300 mins by non-invasive tail-cuff method; format: functional; conditions: Artery, 5 h; how it was run: as §3
Rattus norvegicus [16] = assay: Antihypertensive activity in Norwegian albino rat assessed as inhibition of DOCA salt-induced systolic blood pressure at 10 mg/kg, po after 360 mins by non-invasive tail-cuff method; format: functional; conditions: Artery, 6 h; how it was run: as §3
Rattus norvegicus [17] = assay: Antihypertensive activity in Norwegian albino rat assessed as inhibition of DOCA salt-induced systolic blood pressure at 10 mg/kg, po after 480 mins by non-invasive tail-cuff method; format: functional; conditions: Artery, 8 h; how it was run: as §3
Rattus norvegicus [18] = assay: Antihypertensive activity in Norwegian albino rat assessed as inhibition of DOCA salt-induced diastolic blood pressure at 10 mg/kg, po after 15 mins by invasive carotid artery cannulation method; format: functional; conditions: 0.25 h; how it was run: as §1
Rattus norvegicus [19] = assay: Antihypertensive activity in Norwegian albino rat assessed as inhibition of DOCA salt-induced diastolic blood pressure at 10 mg/kg, po after 30 mins by invasive carotid artery cannulation method; format: functional; conditions: 0.5 h; how it was run: as §1
Rattus norvegicus [20] = assay: Antihypertensive activity in Norwegian albino rat assessed as inhibition of DOCA salt-induced diastolic blood pressure at 10 mg/kg, po after 60 mins by invasive carotid artery cannulation method; format: functional; conditions: 1 h; how it was run: as §1

Row | Structure (SMILES) | inhibition in vivo at 10 mg/kg (Rattus norvegicus [1]) | inhibition in vivo at 10 mg/kg (Rattus norvegicus [2]) | inhibition in vivo at 10 mg/kg (Rattus norvegicus [3]) | inhibition in vivo at 100 mg/kg (Rattus norvegicus [4]) | inhibition in vivo at 100 mg/kg (Rattus norvegicus [5]) | inhibition in vivo at 100 mg/kg (Rattus norvegicus [6]) | Activity (Mus musculus) | UI (Rattus norvegicus [7]) | inhibition in vivo at 10 mg/kg (Rattus norvegicus [8]) | inhibition in vivo at 10 mg/kg (Rattus norvegicus [9]) | inhibition in vivo at 10 mg/kg (Rattus norvegicus [10]) | inhibition in vivo at 10 mg/kg (Rattus norvegicus [11]) | inhibition in vivo at 10 mg/kg (Rattus norvegicus [12]) | inhibition in vivo at 10 mg/kg (Rattus norvegicus [13]) | inhibition in vivo at 10 mg/kg (Rattus norvegicus [14]) | inhibition in vivo at 10 mg/kg (Rattus norvegicus [15]) | inhibition in vivo at 10 mg/kg (Rattus norvegicus [16]) | inhibition in vivo at 10 mg/kg (Rattus norvegicus [17]) | inhibition in vivo at 10 mg/kg (Rattus norvegicus [18]) | inhibition in vivo at 10 mg/kg (Rattus norvegicus [19]) | further results
1 | CCOC(=O)C1=C(C)NC(OC)N(CC(=O)c2ccc(OC)cc2)C1c1ccc(C)cc1 (stereo unspecified) | 30% | 37.6% | 47.9% | 38.8% | 39.8% | 42% | 43.33% | 0.56 | 44% | 1.82% | 11.1% | 14.7% | 24% | 28.1% | 36.9% | 39.6% | 42% | 46.3% | 3.12% | 11.5% | inhibition in vivo at 10 mg/kg (Rattus norvegicus [20]): 22.5%
2 | CCOC(=O)C1=C(C)NC(OC)N(CC(=O)c2ccc(Cl)cc2)C1c1ccc(OC)cc1 (stereo unspecified) | 30.1% | 37.9% | 47.7% | 37.8% | 39.5% | 42% | 49.56% | 0.45 | 49.4% | 1.57% | 6.58% | 18.2% | 23.8% | 28% | 36% | 41.4% | 42.9% | 51.9% | 1.79% | 10.1% | inhibition in vivo at 10 mg/kg (Rattus norvegicus [20]): 23.5%
3 | CCOC(=O)C1=C(C)NC(OC)N(CC(=O)c2ccccc2)C1c1ccc(Cl)cc1 (stereo unspecified) | – | – | – | 39.8% | 41% | 42% | 37.87% | 0.45 | 32.1% | 0.91% | 1.87% | 15.2% | 20.5% | 22.9% | 25.6% | 28.4% | 29.7% | 35.6% | – | – | –
4 | CCOC(=O)C1=C(C)NC(OC)N(CC(=O)c2ccccc2)C1c1ccc(C)cc1 (stereo unspecified) | 30.6% | 35.5% | 48.7% | 37.8% | 37.9% | 38.9% | – | – | 44% | 0.59% | 1.87% | 13.7% | 17.4% | 28% | 36.8% | 38.3% | 42% | 45.5% | 2.2% | 9.79% | inhibition in vivo at 10 mg/kg (Rattus norvegicus [20]): 23.1%
5 | CCOC(=O)C1=C(C)NC(OC)N(CC(=O)c2ccc(Cl)cc2)C1c1ccc(Cl)cc1 (stereo unspecified) | 30.6% | 38.1% | 46.3% | 39.8% | 41% | 42% | 37.33% | 0.2 | 44% | 0.27% | 6.45% | 12.7% | 19.6% | 28.2% | 35.5% | 37.4% | 39.8% | 44.2% | 1.84% | 8.92% | inhibition in vivo at 10 mg/kg (Rattus norvegicus [20]): 23.3%
6 | COC(=O)C1=C(C)NC(C)=C(C(=O)OC)C1c1ccccc1[N+](=O)[O-] [NIFEDIPINE] | 30.8% | 39.4% | 48.4% | – | – | – | – | – | 45.5% | 1.29% | 4.44% | 12.9% | 19.7% | 25% | 35.5% | 44.2% | 44.5% | 46.6% | 2.51% | 11.7% | inhibition in vivo at 10 mg/kg (Rattus norvegicus [20]): 23.6%
7 | CCOC(=O)C1=C(C)NC(OC)N(CC(=O)c2ccc(OC)cc2)C1c1ccc(O)cc1 (stereo unspecified) | – | – | – | 37.6% | 38.2% | 39.9% | – | – | 29.4% | 0.27% | 1.43% | 12.7% | 19.6% | 21.6% | 23.3% | 26.3% | 28% | 31% | – | – | –
8 | CC(C)Cc1ccc(C(C)C(=O)O)cc1 (stereo unspecified) [IBUPROFEN] | – | – | – | – | – | – | 62.55% | 1.97 | – | – | – | – | – | – | – | – | – | – | – | – | –
9 | CCOC(=O)C1=C(C)NC(OC)N(CC(=O)c2ccccc2)C1c1ccc(O)cc1 (stereo unspecified) | – | – | – | 39.8% | 40.9% | 42% | 40.33% | 0.18 | 33% | 0.59% | 1.87% | 15.2% | 21.8% | 23% | 27.8% | 28.5% | 31.4% | 35.5% | – | – | –
10 | CCOC(=O)C1=C(C)NC(OC)N(CC(=O)c2ccccc2)C1c1ccccc1 (stereo unspecified) | – | – | – | 39.8% | 41% | 42% | 40.14% | 0.16 | 29.4% | 0.59% | 1.43% | 13% | 19.6% | 21.6% | 23.3% | 26.3% | 28.7% | 31% | – | – | –
11 | COc1ccc2c(c1)c(CC(=O)O)c(C)n2C(=O)c1ccc(Cl)cc1 [INDOMETHACIN] | – | – | – | 46.4% | 51.8% | 52.6% | – | – | – | – | – | – | – | – | – | – | – | – | – | – | –
